Experimental data collected from several papers.
Target: Mitogen-activated protein kinase kinase kinase 12 (MAP3K12, Homo sapiens, UniProt Q12852)
One construct used (Q12852 1-859): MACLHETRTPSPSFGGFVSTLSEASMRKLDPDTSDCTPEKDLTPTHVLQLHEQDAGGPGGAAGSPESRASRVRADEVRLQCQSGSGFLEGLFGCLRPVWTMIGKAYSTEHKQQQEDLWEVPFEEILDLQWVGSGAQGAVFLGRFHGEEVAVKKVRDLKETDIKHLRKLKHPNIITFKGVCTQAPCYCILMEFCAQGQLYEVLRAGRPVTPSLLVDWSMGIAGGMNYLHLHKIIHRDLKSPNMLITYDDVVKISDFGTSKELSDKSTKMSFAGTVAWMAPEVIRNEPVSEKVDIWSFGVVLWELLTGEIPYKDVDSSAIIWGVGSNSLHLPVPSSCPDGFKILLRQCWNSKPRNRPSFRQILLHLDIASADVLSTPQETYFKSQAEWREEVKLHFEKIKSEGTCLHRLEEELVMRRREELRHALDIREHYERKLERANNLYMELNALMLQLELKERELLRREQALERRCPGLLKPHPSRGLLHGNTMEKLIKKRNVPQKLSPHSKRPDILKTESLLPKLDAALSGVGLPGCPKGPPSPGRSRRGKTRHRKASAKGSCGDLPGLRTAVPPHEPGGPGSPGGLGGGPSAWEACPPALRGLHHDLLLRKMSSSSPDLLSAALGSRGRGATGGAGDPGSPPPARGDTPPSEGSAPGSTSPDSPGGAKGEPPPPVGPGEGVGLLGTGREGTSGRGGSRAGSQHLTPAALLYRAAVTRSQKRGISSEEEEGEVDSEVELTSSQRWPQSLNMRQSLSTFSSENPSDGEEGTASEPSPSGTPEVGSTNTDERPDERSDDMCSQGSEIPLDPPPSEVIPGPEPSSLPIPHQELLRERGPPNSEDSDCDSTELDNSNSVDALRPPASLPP

Structure (SMILES)	test	conditions	remaining binding
Nc1ncc2c(n1)-c1c([nH]c3ccc(C#CC4CC4)cc13)CCCC2	binding, competition with immobilised ligand	1 µM	93%
O=C(c1ccc(Nc2nccc(-c3cc4ccccc4s3)n2)cc1)N1CCC(N2CCCC2)CC1	binding, competition with immobilised ligand	1 µM	28%
FC(F)(F)Oc1cccc(-c2cnc3ccc(-c4ccncc4)nn23)c1	cell-free assay, competition with immobilised ligand	5 µM	45%
FC(F)(F)c1ccc2c(c1)nc(-c1cccnc1)n2C1CC1	cell-free assay, competition with immobilised ligand	1 µM	100%
C[C@H]1CCN(c2nccc(-c3cnn4ncccc34)n2)C1	binding	1 µM	100%
CC(=O)C1=C(C)N(c2cccc(C(F)(F)F)c2)C(=O)N[C@@H]1c1ccc(C#N)nc1	cell-free assay, competition with immobilised ligand	1 µM	86.8%
CN(c1nccc(-c2cnn3ncccc23)n1)C1CC1	binding	1 µM	100%
O=C(NCCCN1CCOCC1)c1ccc(Nc2ncc(Cl)c(-c3ccc(Cl)s3)n2)cc1	binding, competition with immobilised ligand	1 µM	33%
O=C(Nc1cnc(Oc2ccc(F)cc2)nc1)N1CCc2ncccc2[C@@H]1c1ccc(F)cc1	cell-free assay, competition with immobilised ligand	1 µM	100%
CNC(=O)[C@@H]1CC[C@@H](n2c(-c3ccc4cnccc4c3)nc3ccc(C(=O)NCc4cccc(C(N)=O)c4)cc32)C1	binding, competition with immobilised ligand	1 µM	100%
Cc1cnn2ncc(-c3ccnc(N(C)C)n3)c2c1	binding	1 µM	83%
CN([C@@H]1CCc2c(CC(=O)O)c3ccccc3n2C1)S(=O)(=O)c1ccc(F)cc1	cell-free assay, competition with immobilised ligand	1 µM	100%
CCN1CCN(Cc2ccc(C(=O)Nc3ccc(C)c(Oc4ccc5c(c4)CC(=O)N5)c3)cc2C(F)(F)F)CC1	binding, competition with immobilised ligand	1 µM	100%
CN(CCCC(F)(F)F)c1nccc(-c2cnn3ncccc23)n1	binding	1 µM	100%
C[C@@H]1CN(c2cc(-c3n[nH]c4ccc(OC5(C)CC5)cc34)ncn2)C[C@H](C)O1	cell-free assay, competition with immobilised ligand	0.1 µM	82%
CN(C)c1ncc(F)c(-c2cnn3ncccc23)n1	binding	1 µM	72%
O=C(Nc1c[nH]nc1C(=O)NC1CCNCC1)c1cc(F)cc(F)c1	binding, competition with immobilised ligand	1 µM	88%
c1cnn2ncc(-c3ccnc(N4CCC45COC5)n3)c2c1	binding	1 µM	74%
O=C(NCCCN1CCOCC1)c1ccc(Nc2nccc(-c3cc4ccccc4s3)n2)cc1	binding, competition with immobilised ligand	1 µM	54%
Cc1nc(N2CC[C@@H](O)C2)ncc1-c1cc(C(F)(F)F)cc2[nH]ncc12	binding, competition with immobilised ligand	1 µM	99%
